In series [1] the target is Signal transducer and activator of transcription 3 (Homo sapiens, UniProt P40763). The series is described as follows: Induction of STAT3 degradation in human MOLM-16 cells assessed as decrease in STAT3 level at 10 uM incubated for 4 hrs by proteomic analysis. The format is cell-based. The conditions noted are these: MOLM16. In a few lines: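 MOLM-16 cells treated with 1 or 10 μM for 4 h. Protein levels measured by quantitative proteomics across more than 7000 proteins.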

The target in series [2] is T1, Signal transducer and activator of transcription 5B (Homo sapiens, UniProt P51692).
T1 sequence (P51692 whole entry): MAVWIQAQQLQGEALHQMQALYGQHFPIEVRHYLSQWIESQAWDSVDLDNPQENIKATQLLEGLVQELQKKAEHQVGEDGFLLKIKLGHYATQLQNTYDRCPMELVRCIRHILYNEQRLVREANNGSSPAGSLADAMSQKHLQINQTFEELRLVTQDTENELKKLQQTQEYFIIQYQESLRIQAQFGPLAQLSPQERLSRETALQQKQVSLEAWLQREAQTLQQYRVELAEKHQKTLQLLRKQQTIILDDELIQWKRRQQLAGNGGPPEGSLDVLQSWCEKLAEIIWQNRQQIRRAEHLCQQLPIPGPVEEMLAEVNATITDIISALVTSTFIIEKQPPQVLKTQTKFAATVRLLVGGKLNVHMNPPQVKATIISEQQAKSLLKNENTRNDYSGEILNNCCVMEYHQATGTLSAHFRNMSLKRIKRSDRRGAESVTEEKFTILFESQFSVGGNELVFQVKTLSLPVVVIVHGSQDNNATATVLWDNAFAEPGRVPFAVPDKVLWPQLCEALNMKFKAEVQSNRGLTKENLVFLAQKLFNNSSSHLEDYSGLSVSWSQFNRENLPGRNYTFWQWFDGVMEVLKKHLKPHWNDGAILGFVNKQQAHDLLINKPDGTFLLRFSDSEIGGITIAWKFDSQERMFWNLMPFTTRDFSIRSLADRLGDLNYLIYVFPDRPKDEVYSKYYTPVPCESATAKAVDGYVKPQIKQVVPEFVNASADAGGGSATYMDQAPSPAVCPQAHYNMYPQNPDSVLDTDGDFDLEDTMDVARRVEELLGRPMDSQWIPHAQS
The series is described as follows: Binding affinity to human recombinant STAT5B assessed as dissociation constant incubated for 15 mins by biolayer interferometry. In outline: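 Biolayer interferometry with recombinant human STAT1, STAT2, STAT3, STAT4, STAT5A, STAT5B or STAT6 proteins containing their SH2 domain. Compound run in 2× serial dilutions from 200 nM. Kd taken from steady-state fitting of equilibrium responses against concentration using a 1:1 binding model.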

In series [3] the test system is Mus musculus. Kind of series: In vivo induction of STAT3 degradation in SCID mouse xenografted with human SU-DHL-1 cells assessed as reduction in total STAT3 level in tumor tissue at 50 mg/kg, iv measured after 24 hrs by immunoblotting analysis. The format is functional, organism-based. In a few lines: (§1)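 SCID mice bearing MOLM-16 or SU-DHL-1 xenografts given a single iv dose of 50 mg/kg or dosing vehicle. Tumor lysates immunoblotted for p-STAT3 Y705 and total STAT3 at time points up to 48 h (MOLM-16) and 24 h (SU-DHL-1).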

For series [4], the system named is Mus musculus. Kind of series: In vivo induction of STAT3 degradation in SCID mouse xenografted with human MOLM16 cells assessed as reduction in phosphorylated STAT3 level in tumor tissue at 50 mg/kg, iv measured after 24 hrs by immunoblotting analysis. In kind it is functional, organism-based. In a few lines: as §1
Series [5] deals with Mus musculus. Kind of series: In vivo induction of STAT6 degradation in SCID mouse xenografted with human MOLM16 cells assessed as reduction in STAT6 in tumor tissue at 50 mg/kg, iv measured after 24 hrs by immunoblotting analysis. The format is functional, organism-based. In outline:
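SCID mice bearing MOLM-16 tumors given a single iv dose of 50 mg/kg or dosing vehicle. Tumor lysates immunoblotted for STAT3, STAT1 and STAT6 at time points from 1 h to at least 24 h.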

For series [6], the target named is T2, Protein cereblon/Signal transducer and activator of transcription 6 (Homo sapiens) (UniProt P42226+Q96SW2). Kind of series: Protac activity at CRBN/STAT6 in human SU-DHL-1 cells assessed as STAT6 degradation at 0.25 to 100 uM incubated for 4 hrs by Western blot analysis. The conditions noted are these: dose 0.25-100 µM. The format is cell-based.
Series [7] addresses T3, Protein cereblon/Signal transducer and activator of transcription 5A (Homo sapiens) (UniProt P42229+Q96SW2). The series is described as follows: Protac activity at CRBN/STAT5 in human MOLM16 cells assessed as STAT5 degradation at 0.25 to 100 uM incubated for 4 hrs by Western blot analysis. The format is cell-based. To be noted: dose 0.25-100 µM. In outline: (§2)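 Cells treated 4 h with compounds across 25 nM to 100 μM; STAT proteins detected by Western blot with GAPDH as loading control; STAT3 DC50 estimated by densitometry of STAT3 relative to GAPDH. Applies to MOLM-16 for all STATs, and to SU-DHL-1 and SUP-M2 for STAT3.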

Series [8] can be described thus: Drug uptake in SCID mouse xenografted with human MOLM16 cells assessed as (2-(((5S,8S,10aR)-8-(((S)-5-amino-1-(benzhydrylamino)-1,5-dioxopentan-2-yl)carbamoyl)-3-(8-(2-(2,6-dioxopiperidin-3-yl)-1-oxoisoindolin-4-yl)oct-7-yno yl)-6-oxodecahydropyrrolo[1,2-a][1,5]diazocin-5-yl)carbamoyl)-1H-indole-5-carbonyl)phosphonic acid level in tumor tissue at 50 mg/kg, iv measured after 24 hrs by LC-MS/MS. The format is ADME, organism-based. The conditions noted are these: in vivo. In outline:
(§3)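 SCID mice bearing MOLM-16 xenografts given a single iv dose of 50 mg/kg. Concentrations of parent and hydrolysis product measured in plasma (ng/mL) and tumor tissue (ng/g) at 1, 6 and 24 h.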

The target of series [9] is Protein cereblon/Signal transducer and activator of transcription 3 (Homo sapiens, UniProt P40763+Q96SW2). Kind of series: Protac activity at CRBN/STAT3 in human SU-DHL-1 cells assessed as degradation of STAT3 incubated for 4 hrs by western blot analysis. The format is cell-based. In a few lines: as §2
Series [10] has as its target T2, Protein cereblon/Signal transducer and activator of transcription 6 (Homo sapiens). The series is described as follows: Protac activity at CRBN/STAT6 in human SUP-M2 cells assessed as STAT6 degradation at 0.25 to 100 uM incubated for 4 hrs by Western blot analysis. In kind it is cell-based. The conditions noted are these: SUPM2, dose 0.25-100 µM.
The target of series [11] is T3, Protein cereblon/Signal transducer and activator of transcription 5A (Homo sapiens). Kind of series: Protac activity at CRBN/STAT5 in human SUP-M2 cells assessed as STAT5 degradation at 0.25 to 100 uM incubated for 4 hrs by Western blot analysis. In kind it is cell-based. To be noted: SUPM2, dose 0.25-100 µM.
The target in series [12] is Protein cereblon/Signal transducer and activator of transcription 1-alpha/beta (Homo sapiens) (UniProt P42224+Q96SW2). The series is described as follows: Protac activity at CRBN/STAT1 in human SU-DHL-1 cells […] at 0.25 to 100 uM incubated for 4 hrs by Western blot analysis. To be noted: dose lower 0.25 µM. In kind it is cell-based.
Series [13] in a line: Drug uptake in SCID mouse xenografted with human MOLM16 cells assessed as (2-(((5S,8S,10aR)-8-(((S)-5-amino-1-(benzhydrylamino)-1,5-dioxopentan-2-yl)carbamoyl)-3-(8-(2-(2,6-dioxopiperidin-3-yl)-1-oxoisoindolin-4-yl)oct-7-yno yl)-6-oxodecahydropyrrolo[1,2-a][1,5]diazocin-5-yl)carbamoyl)-1H-indole-5-carbonyl)phosphonic acid level in plasma at 50 mg/kg, iv measured after 6 hrs by LC-MS/MS. The format is ADME, organism-based. The conditions noted are these: in vivo. In outline: as §3

The source made the active and inactive calls. The rule behind the calls is not given here.

T2 sequence (P42226 2-847 limits assumed): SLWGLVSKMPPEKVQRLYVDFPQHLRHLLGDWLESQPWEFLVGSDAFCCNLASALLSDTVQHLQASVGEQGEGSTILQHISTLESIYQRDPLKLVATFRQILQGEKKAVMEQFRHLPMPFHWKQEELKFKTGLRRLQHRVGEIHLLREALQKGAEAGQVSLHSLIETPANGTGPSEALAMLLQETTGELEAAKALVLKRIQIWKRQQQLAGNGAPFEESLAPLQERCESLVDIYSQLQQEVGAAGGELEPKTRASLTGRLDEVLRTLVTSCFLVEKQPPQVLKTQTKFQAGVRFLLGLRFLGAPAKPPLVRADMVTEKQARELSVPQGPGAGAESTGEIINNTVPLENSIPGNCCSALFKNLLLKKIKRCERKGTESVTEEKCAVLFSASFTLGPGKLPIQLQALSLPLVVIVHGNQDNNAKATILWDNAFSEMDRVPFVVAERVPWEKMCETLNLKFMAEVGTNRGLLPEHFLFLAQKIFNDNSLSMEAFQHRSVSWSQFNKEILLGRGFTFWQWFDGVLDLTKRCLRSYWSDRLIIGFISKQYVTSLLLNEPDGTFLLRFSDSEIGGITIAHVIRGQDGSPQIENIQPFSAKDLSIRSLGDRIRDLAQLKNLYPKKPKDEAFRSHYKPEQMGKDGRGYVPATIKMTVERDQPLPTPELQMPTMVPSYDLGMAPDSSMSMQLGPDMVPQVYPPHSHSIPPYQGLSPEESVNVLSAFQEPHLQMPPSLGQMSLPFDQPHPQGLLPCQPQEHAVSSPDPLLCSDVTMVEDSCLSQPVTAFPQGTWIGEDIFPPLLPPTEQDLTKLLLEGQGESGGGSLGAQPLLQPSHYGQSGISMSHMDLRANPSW
T2 sequence (Q96SW2 whole entry partner): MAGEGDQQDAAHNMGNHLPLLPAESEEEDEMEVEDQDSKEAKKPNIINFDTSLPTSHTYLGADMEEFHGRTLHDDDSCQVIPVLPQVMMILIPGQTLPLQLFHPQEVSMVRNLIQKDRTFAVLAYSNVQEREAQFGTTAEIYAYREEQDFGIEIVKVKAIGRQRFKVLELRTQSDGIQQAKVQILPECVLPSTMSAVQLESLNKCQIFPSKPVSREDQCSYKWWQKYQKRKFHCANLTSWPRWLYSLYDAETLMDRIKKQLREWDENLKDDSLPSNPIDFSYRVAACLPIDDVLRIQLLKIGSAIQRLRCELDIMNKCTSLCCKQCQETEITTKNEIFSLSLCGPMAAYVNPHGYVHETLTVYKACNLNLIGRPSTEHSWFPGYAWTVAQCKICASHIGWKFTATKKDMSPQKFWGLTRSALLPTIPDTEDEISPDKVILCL
T3 sequence (P42229 whole entry, looked up): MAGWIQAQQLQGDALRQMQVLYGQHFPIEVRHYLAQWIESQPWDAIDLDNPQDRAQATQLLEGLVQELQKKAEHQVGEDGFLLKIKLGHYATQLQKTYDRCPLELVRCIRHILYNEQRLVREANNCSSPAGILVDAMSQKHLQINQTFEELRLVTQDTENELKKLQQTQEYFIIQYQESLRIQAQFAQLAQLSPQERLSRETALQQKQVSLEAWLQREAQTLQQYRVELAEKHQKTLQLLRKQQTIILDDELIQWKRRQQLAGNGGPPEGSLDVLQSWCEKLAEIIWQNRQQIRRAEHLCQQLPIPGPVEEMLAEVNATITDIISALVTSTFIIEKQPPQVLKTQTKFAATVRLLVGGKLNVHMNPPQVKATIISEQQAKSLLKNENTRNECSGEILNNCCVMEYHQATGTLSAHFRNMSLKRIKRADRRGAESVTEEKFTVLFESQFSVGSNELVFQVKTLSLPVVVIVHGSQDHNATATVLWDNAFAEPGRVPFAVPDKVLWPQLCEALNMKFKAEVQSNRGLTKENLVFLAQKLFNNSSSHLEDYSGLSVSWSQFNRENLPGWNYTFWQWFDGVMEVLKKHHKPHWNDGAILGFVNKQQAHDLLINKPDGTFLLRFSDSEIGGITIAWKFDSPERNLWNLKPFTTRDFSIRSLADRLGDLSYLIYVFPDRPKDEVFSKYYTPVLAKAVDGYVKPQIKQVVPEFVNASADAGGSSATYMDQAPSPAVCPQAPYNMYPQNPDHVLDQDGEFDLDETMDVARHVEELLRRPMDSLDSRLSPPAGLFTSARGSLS
T3 sequence (Q96SW2 whole entry, looked up): as the sequence (Q96SW2 whole entry partner) above
Sequence of Protein cereblon/Signal transducer and activator of transcription 3 (P40763 whole entry): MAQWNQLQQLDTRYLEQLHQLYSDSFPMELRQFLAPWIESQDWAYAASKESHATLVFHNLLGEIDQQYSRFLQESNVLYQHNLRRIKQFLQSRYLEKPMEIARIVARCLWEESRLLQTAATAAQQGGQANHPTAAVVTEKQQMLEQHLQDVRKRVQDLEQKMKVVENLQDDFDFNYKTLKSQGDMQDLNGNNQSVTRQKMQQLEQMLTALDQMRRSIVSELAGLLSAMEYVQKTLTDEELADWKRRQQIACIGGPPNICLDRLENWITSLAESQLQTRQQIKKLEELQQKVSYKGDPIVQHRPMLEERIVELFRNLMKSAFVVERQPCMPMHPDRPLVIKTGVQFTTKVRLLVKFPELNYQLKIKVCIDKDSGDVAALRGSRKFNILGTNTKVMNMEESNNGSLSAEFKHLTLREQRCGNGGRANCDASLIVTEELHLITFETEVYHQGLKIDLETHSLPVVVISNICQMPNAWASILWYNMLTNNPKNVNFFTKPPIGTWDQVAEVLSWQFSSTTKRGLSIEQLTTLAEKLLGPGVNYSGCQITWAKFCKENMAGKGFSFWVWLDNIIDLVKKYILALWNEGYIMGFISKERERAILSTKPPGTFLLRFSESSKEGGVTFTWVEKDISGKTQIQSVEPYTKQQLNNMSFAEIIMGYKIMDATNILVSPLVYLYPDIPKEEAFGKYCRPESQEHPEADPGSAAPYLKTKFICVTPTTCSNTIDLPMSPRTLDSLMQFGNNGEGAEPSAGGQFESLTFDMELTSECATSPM
Sequence of Protein cereblon/Signal transducer and activator of transcription 3 (Q96SW2 whole entry): as the sequence (Q96SW2 whole entry partner) above
Sequence of Signal transducer and activator of transcription 3 (P40763 whole entry): as the sequence (P40763 whole entry) above

On to `NC(=O)CC[C@H](NC(=O)[C@@H]1CC[C@@H]2CCN(C(=O)CCCCCC#Cc3cccc4c3CN(C3CCC(=O)NC3=O)C4=O)C[C@H](NC(=O)c3cc4cc(C(=O)P(=O)(O)O)ccc4[nH]3)C(=O)N21)C(=O)NC(c1ccccc1)c1ccccc1` (stereo partly drawn), for which the outcome (in series [1]; in the series with Mus musculus [3]; in the series with Mus musculus [4]) was Active. In series [2], the Kd was greater than 10 nM. Further, in the series with Mus musculus [5], the outcome was inactive.

Regarding `NC(=O)CC[C@H](NC(=O)[C@@H]1CC[C@@H]2CCN(C(=O)CCCCCC#Cc3cccc4c3CN(C3CCC(=O)NC3=O)C4=O)C[C@H](NC(=O)c3cc4cc(C(F)(F)P(=O)(O)O)ccc4[nH]3)C(=O)N21)C(=O)NC(c1ccccc1)c1ccccc1` (stereo partly drawn), the result in series [6], in series [7], in series [10], in series [11] and in series [12] was inactive. For the same compound, the Drug uptake in series [8] came to 396 ng/g; in series [13] it was 25560 ng/mL. Also, the DC50 in series [9] turned out to be 61 nM.

The values above are taken from ChEMBL document CHEMBL4706770, “SD-91 as A Potent and Selective STAT3 Degrader Capable of Achieving Complete and Long-Lasting Tumor Regression” (ACS Med Chem Lett, 2021).
